Results as given in ChEMBL document CHEMBL1145884, “Synthesis and biological activity of novel 1beta-methylcarbapenems with oxyiminopyrrolidinylamide moiety” (2003).
In brackets after ≈: the same amount, converted by molar mass.

Key:
[1] = Compound was evaluated for its relative half life of hydrolysis to meropenem by partially purified porcine renal dihydropeptidase-I (DHP-I); type: functional; settings: Sus scrofa
Escherichia coli [2] = assay: Antibacterial activity against Escherichia coli 078; type: functional
Procedure, shortened: (§1)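 MIC was determined by agar dilution on Mueller–Hinton medium.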

Escherichia coli [3] = assay: Antibacterial activity against Escherichia coli 1507E; type: functional; procedure, shortened: as §1
Enterobacter cloacae = assay: Antibacterial activity against Enterobacter cloacae 1321E; type: functional; procedure, shortened: as §1
Klebsiella aerogenes = assay: Antibacterial activity against Klebsiella aerogenes 1522E; type: functional; procedure, shortened: as §1
Pseudomonas aeruginosa [4] = assay: Antibacterial activity against Pseudomonas aeruginosa 1771M; type: functional; procedure, shortened: as §1
Pseudomonas aeruginosa [5] = assay: Antibacterial activity against Pseudomonas aeruginosa 9027; type: functional; procedure, shortened: as §1
Salmonella typhimurium = assay: Antibacterial activity against Salmonella Typhimurium; type: functional, Salmonella enterica subsp. enterica serovar Typhimurium; settings: Salmonella enterica; procedure, shortened: as §1
Streptococcus pyogenes = assay: Antibacterial activity against Streptococcus pyogenes 308A; type: functional
Staphylococcus aureus [6] = assay: Antibacterial activity against Staphylococcus aureus 285; type: functional
Staphylococcus aureus [7] = assay: Antibacterial activity against Staphylococcus aureus 503; type: functional
Staphylococcus aureus [8] = assay: Antibacterial activity against Staphylococcus aureus SG 511; type: functional
Pseudomonas aeruginosa [9] = assay: Antibacterial activity against Pseudomonas aeruginosa 1592E

C[C@@H](O)[C@H]1C(=O)N2C(C(=O)O)=C(SCCNC=N)C[C@H]12 [IMIPENEM ANHYDROUS]
relative t1/2 (DHP-I hydrolysis vs meropenem) [1]: 0.17
MIC (Escherichia coli [2]): 0.195 µg/mL (≈ 0.651 µM)
MIC (Escherichia coli [3]): 0.195 µg/mL (≈ 0.651 µM)
MIC (Enterobacter cloacae): 0.195 µg/mL (≈ 0.651 µM)
MIC (Klebsiella aerogenes): 0.391 µg/mL (≈ 1.31 µM)
MIC (Pseudomonas aeruginosa [4]): 0.195 µg/mL (≈ 0.651 µM)
MIC (Pseudomonas aeruginosa [5]): 0.781 µg/mL (≈ 2.61 µM)
MIC (Salmonella typhimurium): 0.781 µg/mL (≈ 2.61 µM)
MIC (Streptococcus pyogenes): 0.007 µg/mL (≈ 0.0234 µM)
MIC (Staphylococcus aureus [6]): 0.025 µg/mL (≈ 0.0835 µM)
MIC (Staphylococcus aureus [7]): 0.013 µg/mL (≈ 0.0434 µM)
MIC (Staphylococcus aureus [8]): 0.025 µg/mL (≈ 0.0835 µM)
MIC (Pseudomonas aeruginosa [9]): 0.781 µg/mL (≈ 2.61 µM)
